Most compounds without a hit are left out; they make up all but 3% or so of the library.
sEH inh: soluble epoxide hydrolase inhibitors, primary screen, biochemical, human sEH | inhibition, % at 2 µM | 91,000 tested, 0.34% active | recombinant human sEH enzymatic activity assay; in the data active means inhibition above about 80%
Target sequence (P34913 whole entry, looked up): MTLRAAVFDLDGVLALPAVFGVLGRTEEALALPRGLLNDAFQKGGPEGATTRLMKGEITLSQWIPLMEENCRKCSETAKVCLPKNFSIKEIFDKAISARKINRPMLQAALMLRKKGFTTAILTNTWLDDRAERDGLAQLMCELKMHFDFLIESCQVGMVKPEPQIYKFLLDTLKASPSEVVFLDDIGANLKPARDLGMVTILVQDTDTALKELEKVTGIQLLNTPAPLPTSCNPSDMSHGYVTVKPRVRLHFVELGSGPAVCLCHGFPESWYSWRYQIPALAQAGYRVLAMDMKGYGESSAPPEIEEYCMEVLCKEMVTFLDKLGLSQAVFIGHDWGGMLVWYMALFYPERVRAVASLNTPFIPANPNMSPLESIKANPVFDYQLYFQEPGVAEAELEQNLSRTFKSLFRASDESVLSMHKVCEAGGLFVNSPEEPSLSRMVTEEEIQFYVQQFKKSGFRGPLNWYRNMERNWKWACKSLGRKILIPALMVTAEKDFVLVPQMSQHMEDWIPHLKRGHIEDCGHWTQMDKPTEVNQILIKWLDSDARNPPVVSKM
SDO1 yeast rescue: growth rescue of sdo1-depleted yeast, primary screen, S. cerevisiae, bone marrow failure model | S. cerevisiae sdo1-depleted JHY4D growth rescue, OD600 30 h; hits give high values; pdr5 snq2 efflux-pump mutant strain | z-score at 10 µM | 140,000 tested, 0.21% active;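 active means z-score above 3 at both the 24 hr and the 30 hr optical density reads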
sEH act: soluble epoxide hydrolase activators, primary screen, biochemical, human sEH; Bifunctional epoxide hydrolase 2 (Homo sapiens), P34913; purified human sEH enzymatic activity, activator screen; activation, % at 2 µM; 91,000 tested, 0.04% active; in the data active means activation above about 37%
Yeast lifespan up: compounds extending yeast replicative lifespan, primary screen, S. cerevisiae, OD615 | S. cerevisiae growth with nicotinamide; deaD strain in restrictive glucose medium | inhibition of the nicotinamide effect, % at 10 µM | 130,000 tested, 0.68% active | AID 775, 2007;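 active means inhibition above a set limit, placed 3 SD over the median of all compounds, cut at about 26% in these data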
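System: Modified budding yeast, DeaD strain | Buffer or medium: Restrictive glucose medium | Also added: 1.5 mM nicotinamide | Doses: 10 µM single point, 0.25% DMSO | Schedule: 48 h compound exposure at 30 °C, humidified | Detection: Absorbance at 615 nm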
BB579 growth dn: growth inhibitors of yeast BB579 in restrictive medium, primary screen, yeast lifespan-shortening project, S. cerevisiae; AID 804, 2007; OD615, 48 h; 140,000 tested, 0.51% active; inhibition, % at 10 µM;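 active means inhibition above a set limit, 3 SD over the mean compound inhibition, cut at about 44% in these data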
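System: Saccharomyces cerevisiae DeaD strain BB579, replicative lifespan model yeast | Buffer or medium: Restrictive glucose-based CSMM-D medium | Times: 4 h preincubation and 48 h exposure at 30 °C | Detection: OD615 turbidity measurement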
Measles CPE: compounds protecting cells from measles virus cytopathic effect, primary screen, measles RdRp inhibitor project, single point, MLSMR library, absorbance. Measles virus-infected cells, CPE protection. protection (pct of control), % at 4 µM. 140,000 tested, 1.5% active. AID 841, 2007; in the data active means protection mostly above about 24%, no sharp cut-off; inactive means mostly below about 26%
SDO1 rescue DR: SDO1-depleted yeast growth rescue, concentration-response, diseases of bone marrow failure, JHY4D, OD600; shares compounds with SDO1 yeast rescue; S. cerevisiae JHY4D (SDO1-depleted) growth rescue, 30 h; hits give high values; efflux-deficient strain, SNQ2 and PDR5 mutated; OD recovery (test concentration not listed); 440 tested, 44% active;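 active means yeast growth recovered at 30 hours, either rising with dose fitted slope above 0.001 or with average optical density gain above 0.07, some results past the limit were not filed as active; inactive means growth falling with dose or no effect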
A number is an active result; . = inactive; / = no result shown.

SMILES	sEH inh	SDO1 yeast rescue	sEH act	Yeast lifespan up	BB579 growth dn	Measles CPE	SDO1 rescue DR
COc1ccc(C(=O)N2CCCC(C(=O)N3CCCCCC3)C2)cc1 (stereo not drawn)	.	4.2	.	.	.	.	.
N=c1c2c3c(sc2ncn1CCN1CCOCC1)CCCCC3	.	11	.	.	.	.	.
CCSc1nnc(NC(=O)C(NC(=O)c2ccc(Cl)cc2)C(C)C)s1 (stereo not drawn)	/	.	/	.	.	.	/
N#CC(C(=O)NCCc1ccccc1)c1nc2ccccc2nc1N1CCOCC1 (stereo not drawn)	.	.	.	.	.	.	/
Cc1ccc(CNc2cnn(C34CC5CC(CC(C5)C3)C4)c(=O)c2Cl)cc1	/	.	/	.	.	.	/
O=C(NCc1ccc2c(c1)OCO2)C1CCN(S(=O)(=O)N2CCCCC2)CC1	/	.	/	.	.	.	/
CCOC(=O)N1CCC(NC(=O)CCCN2C(=O)CSc3ncccc32)CC1	/	.	/	.	.	.	/
O=C(c1ccccn1)c1cc2ccccc2n1S(=O)(=O)c1ccccc1	/	.	/	.	.	.	/
Cc1cc(C)nc(N(C#N)S(=O)(=O)c2ccc(Br)cc2)n1	.	12	.	.	.	.	.
c1csc(-c2cnc3ccccc3n2)c1	/	.	/	.	.	.	/
C=CCn1c(N2CCCCCC2)nc2c1c(=O)[nH]c(=O)n2C	.	.	.	.	.	.	/
COC(=O)c1sccc1NC(=O)c1cc(OC)cc(OC)c1	.	.	.	/	.	.	/
CCOC(=O)c1oc2ccccc2c1NC(=O)c1cccc(OC)c1	.	.	.	.	.	.	/
O=C(NCc1cccs1)c1nc2ncccn2n1	.	3.01	.	.	.	.	.
Cc1ccccc1N1CCN(Cc2c[nH]c3ccccc23)CC1	.	7.55	.	.	.	.	.
CCN1CCN(CC(O)COCCOc2ccc(Br)cc2)CC1 (stereo not drawn)	/	6.9	/	.	.	.	.
COC(=O)c1sccc1NC(=O)c1ccc(OC)c(OC)c1	.	.	.	.	.	.	.
Cc1cccc2cc3c(N)c(C(=O)N4CCc5ccccc54)sc3nc12	/	.	/	.	.	.	/
Cc1cccc(C(=O)N/N=C/c2ccc3c(c2)OCO3)n1	.	.	.	.	.	.	/
Cc1nc(Nc2ccccc2)[nH]c(=O)c1CCC(C)C	.	.	.	.	.	.	/
CCCCN1C(=O)c2ccc(C(=O)NCCN3C(=O)S/C(=C\c4cccnc4)C3=O)cc2C1=O	/	.	/	.	.	.	/
CC(=O)c1ccc(OCCn2cnc3ccccc32)cc1	/	.	/	.	.	.	/
CCOc1ccc(C2c3c(oc4ccccc4c3=O)C(=O)N2CCCN2CCOCC2)cc1OCC (stereo not drawn)	/	.	/	.	.	.	.
Cc1ccnc(NC2(C(F)(F)F)N=C(c3ccccc3)NC2=O)c1 (stereo not drawn)	.	.	.	.	.	.	/
CCOC(=O)CCSc1nc(C)c2cc(C)ccc2n1	.	.	.	.	.	.	/
SMILES	sEH inh	SDO1 yeast rescue	sEH act	Yeast lifespan up	BB579 growth dn	Measles CPE	SDO1 rescue DR
COCCn1c(SCC(=O)Nc2nc(C)c(Cl)cc2Cl)nc2ccccc21	.	.	.	.	.	.	/
CC1=NN(c2ccccc2)C(=O)/C1=C\C=C1/N(C)c2ccccc2C1(C)C	/	.	/	.	.	.	/
C=CCNC(=S)NNC(=O)c1ccc(OCC(C)C)cc1	.	6.2	.	.	.	.	0.094
CC(C)n1nnnc1SCC(=O)c1ccc2c(c1)OCCO2	.	.	.	.	.	.	/
O=C(COC(=O)c1cccc2ccccc12)NCCCc1ccccc1	/	11	/	.	.	.	.
COc1c(/C=N/Nc2ccc([N+](=O)[O-])cc2[N+](=O)[O-])c(C)nn1-c1ccccc1	.	.	.	.	.	.	.
COc1ccc2c(-c3cc4ccc(OCc5ccc(F)cc5)cc4oc3=O)cc(=O)oc2c1	/	16.3	/	.	.	.	.
Cc1nc2ccccn2c1C(=O)NCCCN1CCOCC1	.	.	.	.	.	.	0.089
Cc1cccc(-n2c(CNC(=O)c3ccc(S(=O)(=O)N(C)C)cc3)nnc2SCC(=O)Nc2ccc(F)cc2)c1	/	.	/	.	.	.	/
CCCCn1c(C)nc2c(=O)n(C)c(=O)[nH]c21	.	.	.	.	.	29	0.074
CN(C)CCCNC(=O)C1CCNCC1	/	3.07	/	.	.	.	0.104
COc1ccc(N2CCN(C(CNC(=O)OCc3ccccc3)c3ccco3)CC2)cc1 (stereo not drawn)	/	.	/	.	.	.	/
O=C(NCCc1ccccc1)c1ccnc(/C=N/O)c1	.	8	.	.	.	.	.
NC(=O)C1(N2CCCCC2)CCN(C(=S)Nc2ccccc2)CC1	/	.	/	.	.	.	/
CCOC(=O)c1cccnc1SCC(=O)NC(C)CC (stereo not drawn)	.	.	.	.	.	.	0.0902
Oc1c(Cl)cc(Cl)cc1C(C#Cc1ccccc1)N1CCOCC1 (stereo not drawn)	.	.	.	.	.	.	/
C=CCN=C(C)C1=C(O)C(C)OC1=O (stereo not drawn)	/	14.2	/	.	.	.	0.0967
CC1CCN(c2ccc(C(=O)NCc3ccco3)cc2[N+](=O)[O-])CC1	/	10.6	/	.	.	.	0.0952
COc1ccc(OCCNC(=O)/C=C/c2ccc([N+](=O)[O-])cc2)cc1	/	14.7	/	.	.	.	.
O=C(Oc1cccc2cccnc12)c1ccco1	.	.	.	/	.	.	/
O=C(NCCCN1CCN(CCCNC(=O)c2cccc([N+](=O)[O-])c2)CC1)c1cccc([N+](=O)[O-])c1	/	11.3	/	.	.	.	.
CS/C(=N\S(=O)(=O)c1ccc(Cl)cc1)c1ccccc1	.	.	.	.	.	.	/
Cc1ccc(C(=O)NC(=S)Nc2ccc(NC(=O)c3cccs3)cc2)cc1[N+](=O)[O-]	/	.	/	.	.	.	/
CCOc1ccc(NC(=O)N2CCC(C(N)=O)(N3CCCCC3)CC2)cc1	.	13	.	.	.	.	.

Screening results (PubChem BioAssay)
